From article PMC3954597 (Biochemistry, 2014) come the findings set out here.

Positions count from the first letter of the chain named.

Type in all cases: biochemical
Experiment [1] concerns the target T1, PTP-PEST (Homo sapiens, UniProt Q05209).
T1 sequence (Q05209 5-300): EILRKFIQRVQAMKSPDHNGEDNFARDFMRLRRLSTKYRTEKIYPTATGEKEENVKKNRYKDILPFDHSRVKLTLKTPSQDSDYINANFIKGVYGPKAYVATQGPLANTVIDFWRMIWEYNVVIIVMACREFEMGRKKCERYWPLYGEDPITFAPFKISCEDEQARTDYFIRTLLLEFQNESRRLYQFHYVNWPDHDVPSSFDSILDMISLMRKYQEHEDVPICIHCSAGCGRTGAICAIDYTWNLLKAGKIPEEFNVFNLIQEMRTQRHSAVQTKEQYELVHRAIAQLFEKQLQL
Nature of the experiment: PTP assay with pY peptide substrates, PTP-PEST. The note with it: for Km / kcat / kcat/KM x10^6: catalytic domain, 100 mM HEPES pH 7.4, monitored at 282 nm.

The target in experiment [2] is T2, PTP1B (Homo sapiens, UniProt P18031).
T2 sequence (P18031 1-321): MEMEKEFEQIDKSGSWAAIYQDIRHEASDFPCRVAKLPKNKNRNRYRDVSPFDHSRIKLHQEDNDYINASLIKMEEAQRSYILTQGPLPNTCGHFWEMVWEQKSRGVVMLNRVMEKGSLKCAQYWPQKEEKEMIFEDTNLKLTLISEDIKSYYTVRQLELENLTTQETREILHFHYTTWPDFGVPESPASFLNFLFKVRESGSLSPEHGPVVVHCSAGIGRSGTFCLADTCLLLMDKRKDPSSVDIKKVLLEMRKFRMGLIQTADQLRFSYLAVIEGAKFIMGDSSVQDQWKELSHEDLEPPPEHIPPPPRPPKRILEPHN
The experiment can be described thus: PTP assay, wild-type PTP1B. The note with it: for kcat/KM x10^6: WT catalytic domain aa 1–321, 100 mM HEPES pH 7.4, monitored at 282 nm. Put shortly: (§1)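 E. coli-expressed catalytic domains were used: wild-type, R24M or R47E PTP1B (aa 1–321), and SHP-1 (aa 205–595). Reactions started with PTP (0.5–20000 nM final) and dephosphorylation was monitored continuously at 282 nm. kcat, KM and kcat/KM came from initial-rate fits (Michaelis–Menten, or V = kcat[E][S]/KM when KM >> [S]) or from fits of progress curves.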

The target of experiment [3] is T3, TCPTP (Homo sapiens, UniProt P17706).
T3 sequence (P17706 1-314): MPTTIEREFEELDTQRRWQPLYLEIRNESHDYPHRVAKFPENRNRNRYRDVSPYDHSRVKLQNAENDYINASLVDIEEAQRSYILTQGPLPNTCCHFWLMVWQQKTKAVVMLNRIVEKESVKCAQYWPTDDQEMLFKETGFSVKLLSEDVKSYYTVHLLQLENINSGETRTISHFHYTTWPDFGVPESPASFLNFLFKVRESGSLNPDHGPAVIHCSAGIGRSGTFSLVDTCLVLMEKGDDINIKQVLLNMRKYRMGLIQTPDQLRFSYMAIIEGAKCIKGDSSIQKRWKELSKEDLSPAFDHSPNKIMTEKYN
Nature of the experiment: PTP assay, TCPTP.

The target in experiment [4] is T4, PTPRD (Homo sapiens, UniProt P23468).
T4 sequence (P23468 1299-1899): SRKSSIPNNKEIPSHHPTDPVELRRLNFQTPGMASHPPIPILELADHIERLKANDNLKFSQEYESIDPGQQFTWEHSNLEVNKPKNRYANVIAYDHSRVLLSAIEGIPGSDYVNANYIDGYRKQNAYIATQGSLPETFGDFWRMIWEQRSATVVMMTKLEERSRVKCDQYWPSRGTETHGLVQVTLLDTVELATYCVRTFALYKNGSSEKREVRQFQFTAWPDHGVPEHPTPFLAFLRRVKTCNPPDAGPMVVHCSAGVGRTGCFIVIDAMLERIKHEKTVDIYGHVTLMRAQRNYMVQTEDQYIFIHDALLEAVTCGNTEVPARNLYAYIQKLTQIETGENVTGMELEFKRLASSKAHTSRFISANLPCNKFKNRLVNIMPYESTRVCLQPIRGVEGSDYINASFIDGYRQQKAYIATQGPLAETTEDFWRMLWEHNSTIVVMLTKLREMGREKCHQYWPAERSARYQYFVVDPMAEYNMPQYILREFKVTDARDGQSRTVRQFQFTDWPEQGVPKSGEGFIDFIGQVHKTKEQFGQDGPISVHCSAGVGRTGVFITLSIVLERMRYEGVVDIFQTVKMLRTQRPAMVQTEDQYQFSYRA
Nature of the experiment: PTP assay, PTPRD.

Experiment [5] deals with T5, R47E PTP1B (Homo sapiens, UniProt P18031, R47E).
T5 sequence (P18031 1-321 R47E): T2 sequence (P18031 1-321) with R47E
Nature of the experiment: PTP assay, R47E PTP1B. The gist of the method:
as §1

Experiment [6] addresses T6, R24M PTP1B (Homo sapiens, UniProt P18031, R24M).
T6 sequence (P18031 1-321 R24M): T2 sequence (P18031 1-321) with R24M
The experiment can be described thus: PTP assay, R24M PTP1B. The gist of the method:
as §1

Setting [7] is: kcat/KM of neutral peptide over basic Ac-YRKRFpYRYKF-NH2.
Setting [8] is: catalytic domain, 100 mM HEPES pH 7.4, monitored at 282 nm.
[9] abbreviates: kcat/KM of acidic peptide over basic Ac-YRKRFpYRYKF-NH2.
The mark [10] stands for this setting: kcat/KM of acidic peptide over neutral Ac-SASASpYSASA-NH2.

Usually Km stands for the concentration of substrate that gives half-maximal velocity. One may read the kcat as the maximal rate divided by the concentration of active sites. Regarding Ac-SASASpYSASA-NH2, the Km in experiment [1] is 800 ± 10 µM; in experiment [3] (setting [8]) it was 10 ± 1 µM; in experiment [5] (R47E PTP1B aa 1–321, pH 7.4) it was 12 ± 1 µM; in experiment [6] (R24M PTP1B aa 1–321, pH 7.4), 14 ± 0.6 µM. The turnover number (kcat) in experiment [1] turned out to be 160 ± 2 s⁻¹; in experiment [3] (setting [8]), 17 ± 2 s⁻¹; in experiment [5] (R47E PTP1B aa 1–321, pH 7.4) it was 35 ± 1 s⁻¹; in experiment [6] (R24M PTP1B aa 1–321, pH 7.4), 42 ± 2 s⁻¹. Moreover, the “kcat/KM x10^6” value is reported as 0.20 x10^6 M^−1 s^−1 in experiment [1], 2.3 x10^6 M^−1 s^−1 in experiment [2], 1.7 x10^6 M^−1 s^−1 in experiment [3] (setting [8]) and 0.00068 x10^6 M^−1 s^−1 in experiment [4] (setting [8]). In addition, the “kcat/KM x 10^7” value in experiment [2] (WT PTP1B aa 1–321, pH 7.4) was 0.23 x 10^7 M^−1 s^−1; in experiment [5] (R47E PTP1B aa 1–321, pH 7.4), 0.29 x 10^7 M^−1 s^−1; in experiment [6] (R24M PTP1B aa 1–321, pH 7.4), 0.30 x 10^7 M^−1 s^−1. For the same substance, the “Neutral/Basic ratio of kcat/KM values” was 61 in experiment [2] (setting [7]), 53 in experiment [3] (setting [7]) and 1 in experiment [4] (setting [7]). Further, the WT/R47E in experiment [5] (ratio of kcat/KM, WT over R47E PTP1B (fold decrease by the mutation)) came to 0.79. Besides, in experiment [6] (ratio of kcat/KM, WT over R24M PTP1B (fold reduction by the mutation)), the WT/R24M amounted to 0.77.

In the case of Ac-YDEDFpYDYEF-NH2, the Michaelis-Menten constant (Km) was 2.2 ± 0.5 µM in experiment [1] and > 60 µM in experiment [4] (setting [8]). The results for the catalytic constant (kcat) in experiment [1] and in experiment [4] (setting [8]) were 470 ± 10 s⁻¹ and >0.86 s⁻¹, respectively. Moreover, the “kcat/KM x10^6” value in experiment [1] is recorded as 220 x10^6 M^−1 s^−1; in experiment [2], 55 x10^6 M^−1 s^−1; in experiment [4] (setting [8]), 0.014 x10^6 M^−1 s^−1. Further, the “Acidic/Basic ratio of kcat/KM values” in experiment [1] (setting [9]) was determined as 150000; in experiment [2] (setting [9]), 1500; in experiment [4] (setting [9]) it was 21. Also, the “Acidic/Neutral ratio of kcat/KM values” came out at 1100 in experiment [1] (setting [10]), 24 in experiment [2] (setting [10]) and 21 in experiment [4] (setting [10]).

Ac-YRKRFpYRYKF-NH2: the “kcat/KM x10^6” value in experiment [1] is listed as 0.0015 x10^6 M^−1 s^−1; in experiment [2] it was 0.037 x10^6 M^−1 s^−1; in experiment [3] (setting [8]), 0.032 x10^6 M^−1 s^−1; in experiment [4] (setting [8]) it was 0.0007 x10^6 M^−1 s^−1.
